Measurements reported in ChEMBL document CHEMBL1135248, “Synthesis and evaluation of pseudopeptide analogues of a specific CXCR4 inhibitor, T140: the insertion of an (E)-alkene dipeptide isostere into the betaII'-turn moiety” (Bioorg Med Chem Lett, 2002).
pEC50, pIC50: −log10 of the molar value. Values joined by “and” are separate entries in the source; they are usually repeats but may differ in a detail not shown here. Identical values can stand only once.

How the values were obtained:
[1] = system: MT4; assay: Cytotoxicity based on the reduction of the viability of mock-infected MT-4 cells using the MTT method; assay type: functional, Homo sapiens
In short: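 Mock-infected MT-4 cells were exposed to compound. Loss of viability was read by the MTT method, and CC50 was derived. Values are the mean of at least three experiments.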

[2] = system: MT4; assay: Anti-HIV activity based on the protection against HIV-induced cytopathogenicity in MT-4 cells using MTT method; assay type: functional, cell-based, Homo sapiens
In short: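 MT-4 cells challenged with the X4 strain HIV-1 IIIB. Protection from virus-induced cytopathogenicity was read by the MTT method, and EC50 was derived. Values are the mean of at least three experiments.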

[3] = Selectivity index (SI) is determined as the ratio of CC50/EC50; assay type: functional
In short: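 Ratio of CC50 to EC50, both taken from MTT read-outs in MT-4 cells: mock-infected cells for CC50 and HIV-1 IIIB-infected cells for EC50. Each value is the mean of at least three experiments.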

[4] = target: T1, C-X-C chemokine receptor type 4 (Homo sapiens, UniProt P61073); assay: (§1) Inhibitory activity based on the inhibition of [Ca2+] mobilization induced by human SDF-1alpha stimulation through CXCR4
T1 sequence (P61073 whole entry): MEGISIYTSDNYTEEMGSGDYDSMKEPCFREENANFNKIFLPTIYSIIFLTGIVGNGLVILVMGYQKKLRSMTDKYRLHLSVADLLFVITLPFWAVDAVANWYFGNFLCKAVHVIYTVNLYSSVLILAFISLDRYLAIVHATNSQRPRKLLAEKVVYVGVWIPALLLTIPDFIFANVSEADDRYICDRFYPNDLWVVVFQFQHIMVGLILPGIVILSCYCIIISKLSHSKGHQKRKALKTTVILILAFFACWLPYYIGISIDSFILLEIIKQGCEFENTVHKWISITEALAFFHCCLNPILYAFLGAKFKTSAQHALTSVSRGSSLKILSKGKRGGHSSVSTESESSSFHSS
In short: (§2)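 CHO cells transfected with CXCR4 were loaded with Fura-2-AM for 1–2 h and then pretreated with analogue. Recombinant human SDF-1α was added 3 min later. [Ca2+]i rise was measured spectrofluorometrically by a modified Fura-2 method, and IC50 was derived from inhibition of mobilization. Values are the mean of two experiments.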

[5] = target: T1, C-X-C chemokine receptor type 4; assay: as §1; in short: as §2; remark: listed apart in the source

SMILES: C[C@H]1/C=C\[C@@H](CCCCN)NC(=O)[C@H](CCCCN)NC(=O)[C@H](CCCN=C(N)N)NC(=O)[C@H](Cc2ccc(O)cc2)NC(=O)[C@@H](NC(=O)[C@H](Cc2c[nH]c3ccccc23)NC(=O)[C@H](CCCN=C(N)N)NC(=O)[C@@H](N)CCCN=C(N)N)CSSC[C@@H](C(=O)N[C@@H](CCCN=C(N)N)C(N)=O)NC(=O)[C@H](CCCNC(N)=O)NC(=O)[C@H](CCCN=C(N)N)NC(=O)[C@H](Cc2ccc(O)cc2)NC1=O [listing 1 of 2 here]
- CC50 [1]: 58000 nM
- CC50 ([1]; Homo sapiens, MT4): 56000 nM

SMILES: C[C@H]1/C=C\[C@@H](CCCCN)NC(=O)[C@H](CCCCN)NC(=O)[C@H](CCCN=C(N)N)NC(=O)[C@H](Cc2ccc(O)cc2)NC(=O)[C@@H](NC(=O)[C@H](CSCc2ccccc2)NC(=O)[C@H](CCCN=C(N)N)NC(=O)[C@@H](N)CCCN=C(N)N)CSSC[C@@H](C(=O)N[C@@H](CCCN=C(N)N)C(N)=O)NC(=O)[C@H](CCCNC(N)=O)NC(=O)[C@H](CCCN=C(N)N)NC(=O)[C@H](Cc2ccc(O)cc2)NC1=O [listing 1 of 2 here]
- CC50 [1]: 59000 nM
- CC50 ([1]; Homo sapiens, MT4): 54000 nM

SMILES: Cc1cn([C@H]2C[C@H](N=[N+]=[N-])[C@@H](CO)O2)c(=O)[nH]c1=O [ZIDOVUDINE]
- CC50 ([1]; Homo sapiens, MT4): 12000 nM
- pEC50 ([2]; Homo sapiens, MT4): 9.52
- SI [3]: 35000

SMILES: C[C@H]1/C=C\[C@@H](CCCCN)NC(=O)[C@H](CCCCN)NC(=O)[C@H](CCCN=C(N)N)NC(=O)[C@H](Cc2ccc(O)cc2)NC(=O)[C@@H](NC(=O)[C@H](Cc2ccc3ccccc3c2)NC(=O)[C@H](CCCN=C(N)N)NC(=O)[C@@H](N)CCCN=C(N)N)CSSC[C@@H](C(=O)N[C@@H](CCCN=C(N)N)C(=O)O)NC(=O)[C@H](CCCNC(N)=O)NC(=O)[C@H](CCCN=C(N)N)NC(=O)[C@H](Cc2ccc(O)cc2)NC1=O [listing 1 of 2 here]
- CC50 [1]: 67000 nM and 270000 nM

SMILES: C[C@H]1/C=C\[C@@H](CCCCN)NC(=O)[C@H](CCCCN)NC(=O)[C@H](CCCNC(=N)N)NC(=O)[C@H](Cc2ccc(O)cc2)NC(=O)[C@@H](NC(=O)[C@H](Cc2ccc3ccccc3c2)NC(=O)[C@H](CCCNC(=N)N)NC(=O)[C@@H](N)CCCN=C(N)N)CSSC[C@@H](C(=O)N[C@@H](CCCNC(=N)N)C(=O)O)NC(=O)[C@H](CCCNC(N)=O)NC(=O)[C@H](CCCNC(=N)N)NC(=O)[C@H](Cc2ccc(O)cc2)NC1=O
- pIC50 [4]: 8.16
- pIC50 [5]: 8.14

SMILES: C[C@H]1/C=C\[C@@H](CCCCN)NC(=O)[C@H](CCCCN)NC(=O)[C@@H](CCCN=C(N)N)NC(=O)[C@H](Cc2ccc(O)cc2)NC(=O)[C@@H](NC(=O)[C@H](Cc2c[nH]c3ccccc23)NC(=O)[C@H](CCCN=C(N)N)NC(=O)[C@@H](N)CCCN=C(N)N)CSSC[C@@H](C(=O)N[C@@H](CCCN=C(N)N)C(N)=O)NC(=O)C(CCCNC(N)=O)NC(=O)[C@@H](CCCN=C(N)N)NC(=O)[C@H](Cc2ccc(O)cc2)NC1=O (stereo partly drawn)
- SI [3]: 15000 and 20000

SMILES: C[C@H]1/C=C\[C@@H](CCCCN)NC(=O)[C@H](CCCCN)NC(=O)[C@H](CCCN=C(N)N)NC(=O)[C@H](Cc2ccc(O)cc2)NC(=O)[C@@H](NC(=O)[C@H](Cc2ccc3ccccc3c2)NC(=O)[C@H](CCCN=C(N)N)NC(=O)[C@@H](N)CCCN=C(N)N)CSSC[C@@H](C(=O)N[C@@H](CCCN=C(N)N)C(=O)O)NC(=O)[C@H](CCCNC(N)=O)NC(=O)[C@H](CCCN=C(N)N)NC(=O)[C@H](Cc2ccc(O)cc2)NC1=O [listing 2 of 2 here]
- pEC50 ([2]; mt4): > 9.52 and 8.72

SMILES: C[C@H]1/C=C\[C@@H](CCCCN)NC(=O)[C@H](CCCCN)NC(=O)[C@H](CCCN=C(N)N)NC(=O)[C@H](Cc2ccc(O)cc2)NC(=O)[C@@H](NC(=O)[C@H](Cc2c[nH]c3ccccc23)NC(=O)[C@H](CCCN=C(N)N)NC(=O)[C@@H](N)CCCN=C(N)N)CSSC[C@@H](C(=O)N[C@@H](CCCN=C(N)N)C(N)=O)NC(=O)[C@H](CCCNC(N)=O)NC(=O)[C@H](CCCN=C(N)N)NC(=O)[C@H](Cc2ccc(O)cc2)NC1=O [listing 2 of 2 here]
- pIC50 [4]: 8.30
- pEC50 ([2]; Homo sapiens, MT4): 8.43
- pEC50 ([2]; mt4): 8.54

SMILES: C[C@H]1/C=C\[C@@H](CCCCN)NC(=O)[C@H](CCCCN)NC(=O)[C@H](CCCN=C(N)N)NC(=O)[C@H](Cc2ccc(O)cc2)NC(=O)[C@@H](NC(=O)[C@H](Cc2c[nH]c3ccccc23)NC(=O)[C@H](CCCN=C(N)N)NC(=O)[C@@H](N)CCCN=C(N)N)CSSC[C@@H](C(=O)N[C@@H](CCCN=C(N)N)C(=O)O)NC(=O)[C@H](CCCNC(N)=O)NC(=O)[C@H](CCCN=C(N)N)NC(=O)[C@H](Cc2ccc(O)cc2)NC1=O
- CC50 ([1]; Homo sapiens, MT4): 100000 nM

SMILES: C[C@H]1/C=C\[C@@H](CCCCN)NC(=O)[C@H](CCCCN)NC(=O)[C@@H](CCCN=C(N)N)NC(=O)[C@H](Cc2ccc(O)cc2)NC(=O)[C@@H](NC(=O)[C@H](CSC23C[C@H]4C[C@@H](C2)C[C@@H](C3)C4)NC(=O)[C@H](CCCN=C(N)N)NC(=O)[C@@H](N)CCCN=C(N)N)CSSC[C@@H](C(=O)N[C@@H](CCCN=C(N)N)C(N)=O)NC(=O)C(CCCNC(N)=O)NC(=O)[C@@H](CCCN=C(N)N)NC(=O)[C@H](Cc2ccc(O)cc2)NC1=O (stereo partly drawn)
- SI [3]: 6900 and 3300

SMILES: C[C@H]1/C=C\[C@@H](CCCCN)NC(=O)[C@H](CCCCN)NC(=O)[C@H](CCCN=C(N)N)NC(=O)[C@H](Cc2ccc(O)cc2)NC(=O)[C@@H](NC(=O)[C@H](CSC23C[C@H]4C[C@@H](C2)C[C@@H](C3)C4)NC(=O)[C@H](CCCN=C(N)N)NC(=O)[C@@H](N)CCCN=C(N)N)CSSC[C@@H](C(=O)N[C@@H](CCCN=C(N)N)C(N)=O)NC(=O)[C@H](CCCNC(N)=O)NC(=O)[C@H](CCCN=C(N)N)NC(=O)[C@H](Cc2ccc(O)cc2)NC1=O [listing 1 of 2 here]
- CC50 [1]: 57000 nM
- CC50 ([1]; Homo sapiens, MT4): 49000 nM

SMILES: C[C@H]1/C=C\[C@@H](CCCCN)NC(=O)[C@H](CCCCN)NC(=O)[C@@H](CCCN=C(N)N)NC(=O)[C@H](Cc2ccc(O)cc2)NC(=O)[C@@H](NC(=O)[C@H](CSCc2ccccc2)NC(=O)[C@H](CCCN=C(N)N)NC(=O)[C@@H](N)CCCN=C(N)N)CSSC[C@@H](C(=O)N[C@@H](CCCN=C(N)N)C(N)=O)NC(=O)C(CCCNC(N)=O)NC(=O)[C@@H](CCCN=C(N)N)NC(=O)[C@H](Cc2ccc(O)cc2)NC1=O (stereo partly drawn)
- SI [3]: 810 and 1300

SMILES: C[C@H]1/C=C\[C@@H](CCCCN)NC(=O)[C@H](CCCCN)NC(=O)[C@@H](CCCN=C(N)N)NC(=O)[C@H](Cc2ccc(O)cc2)NC(=O)[C@@H](NC(=O)[C@H](Cc2ccc3ccccc3c2)NC(=O)[C@H](CCCN=C(N)N)NC(=O)[C@@H](N)CCCN=C(N)N)CSSC[C@@H](C(=O)N[C@@H](CCCN=C(N)N)C(=O)O)NC(=O)C(CCCNC(N)=O)NC(=O)[C@@H](CCCN=C(N)N)NC(=O)[C@H](Cc2ccc(O)cc2)NC1=O (stereo partly drawn)
- SI [3]: > 220000 and 140000

SMILES: C[C@H]1/C=C\[C@@H](CCCCN)NC(=O)[C@H](CCCCN)NC(=O)[C@H](CCCN=C(N)N)NC(=O)[C@H](Cc2ccc(O)cc2)NC(=O)[C@@H](NC(=O)[C@H](CSC23C[C@H]4C[C@@H](C2)C[C@@H](C3)C4)NC(=O)[C@H](CCCN=C(N)N)NC(=O)[C@@H](N)CCCN=C(N)N)CSSC[C@@H](C(=O)N[C@@H](CCCN=C(N)N)C(N)=O)NC(=O)[C@H](CCCNC(N)=O)NC(=O)[C@H](CCCN=C(N)N)NC(=O)[C@H](Cc2ccc(O)cc2)NC1=O [listing 2 of 2 here]
- pEC50 ([2]; mt4): 8.15 and 7.77
- pIC50 [5]: 6.77

SMILES: C[C@H]1/C=C\[C@@H](CCCCN)NC(=O)[C@H](CCCCN)NC(=O)[C@H](CCCN=C(N)N)NC(=O)[C@H](Cc2ccc(O)cc2)NC(=O)[C@@H](NC(=O)[C@H](Cc2ccc3ccccc3c2)NC(=O)[C@H](CCCN=C(N)N)NC(=O)[C@@H](N)CCCN=C(N)N)CSSC[C@@H](C(=O)N[C@@H](CCCN=C(N)N)C(N)=O)NC(=O)[C@H](CCCNC(N)=O)NC(=O)[C@H](CCCN=C(N)N)NC(=O)[C@H](Cc2ccc(O)cc2)NC1=O
- CC50 [1]: 58000 nM
- CC50 ([1]; Homo sapiens, MT4): 57000 nM

SMILES: C[C@H]1/C=C\[C@@H](CCCCN)NC(=O)[C@H](CCCCN)NC(=O)[C@@H](CCCN=C(N)N)NC(=O)[C@H](Cc2ccc(O)cc2)NC(=O)[C@@H](NC(=O)[C@H](Cc2c[nH]c3ccccc23)NC(=O)[C@H](CCCN=C(N)N)NC(=O)[C@@H](N)CCCN=C(N)N)CSSC[C@@H](C(=O)N[C@@H](CCCN=C(N)N)C(=O)O)NC(=O)C(CCCNC(N)=O)NC(=O)[C@@H](CCCN=C(N)N)NC(=O)[C@H](Cc2ccc(O)cc2)NC1=O (stereo partly drawn)
- SI [3]: > 78000

SMILES: C[C@H]1/C=C\[C@@H](CCCCN)NC(=O)[C@H](CCCCN)NC(=O)[C@H](CCCN=C(N)N)NC(=O)[C@H](Cc2ccc(O)cc2)NC(=O)[C@@H](NC(=O)[C@H](CSCc2ccccc2)NC(=O)[C@H](CCCN=C(N)N)NC(=O)[C@@H](N)CCCN=C(N)N)CSSC[C@@H](C(=O)N[C@@H](CCCN=C(N)N)C(N)=O)NC(=O)[C@H](CCCNC(N)=O)NC(=O)[C@H](CCCN=C(N)N)NC(=O)[C@H](Cc2ccc(O)cc2)NC1=O [listing 2 of 2 here]
- pEC50 ([2]; Homo sapiens, MT4): 7.17
- pEC50 ([2]; mt4): 7.35
- pIC50 [5]: 7.44

SMILES: C[C@H]1/C=C\[C@@H](CCCCN)NC(=O)[C@H](CCCCN)NC(=O)[C@@H](CCCN=C(N)N)NC(=O)[C@H](Cc2ccc(O)cc2)NC(=O)[C@@H](NC(=O)[C@H](Cc2ccc3ccccc3c2)NC(=O)[C@H](CCCN=C(N)N)NC(=O)[C@@H](N)CCCN=C(N)N)CSSC[C@@H](C(=O)N[C@@H](CCCN=C(N)N)C(N)=O)NC(=O)C(CCCNC(N)=O)NC(=O)[C@@H](CCCN=C(N)N)NC(=O)[C@H](Cc2ccc(O)cc2)NC1=O (stereo partly drawn)
- SI [3]: 12000 and 31000

SMILES: Nc1ccn([C@H]2CC[C@@H](CO)O2)c(=O)n1 [ZALCITABINE]
- CC50 ([1]; Homo sapiens, MT4): 48000 nM
- pEC50 ([2]; Homo sapiens, MT4): 7.48
- SI [3]: 1500
